# ChEMBL document CHEMBL3352165 (Eur J Med Chem, 2014)
# Key:
# A-431 = experiment: Cytotoxicity against human A431 cells assessed as inhibition of cell growth after 72 hrs by sulforhodamine B assay; type: functional, cell-based; details: A-431, 72 h
# How it was run: (§1)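 Cells grown in RPMI-1640 with 5% FBS and plated at 5.0×10^4/ml. Next day exposed to 0.5–5000 ng/ml for 3 days. Survival read by sulforhodamine B staining. IC50 taken from growth curves; mean of at least three determinations.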
# MCF7 = experiment: Cytotoxicity against human MCF7 cells assessed as inhibition of cell growth after 72 hrs by sulforhodamine B assay; type: functional, cell-based; details: MCF7, 72 h; how it was run: as §1
# BT-474 = experiment: Cytotoxicity against human BT474 cells assessed as inhibition of cell growth after 72 hrs by sulforhodamine B assay; type: functional, cell-based; details: BT-474, 72 h; how it was run: as §1
# [1] = target: Platelet-derived growth factor receptor beta (Homo sapiens, UniProt P09619); experiment: Inhibition of PDGFRbeta (unknown origin) by ELISA method
# How it was run: (§2)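 Phosphotyrosine ELISA with purified kinase (20 ng) and 5 µM ATP in buffer (50 mM HEPES pH 7.4, 20 mM MgCl2, 0.1 mM MnCl2, 0.2 mM Na3VO4, 1 mM DTT), 1 h at 37 °C, DMSO ≤1%. Detection by PY99 antibody, then HRP anti-mouse IgG with o-phenylenediamine, A490. IC50 by Logit from at least three independent tests.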
# [2] = Cytotoxicity against human SKBR3 cells assessed as inhibition of cell growth after 72 hrs by sulforhodamine B assay; type: functional, cell-based; details: SK-BR-3, 72 h; how it was run: as §1
# [3] = target: Receptor tyrosine-protein kinase erbB-2 (Homo sapiens, UniProt P04626); experiment: Inhibition of HER2 (unknown origin) assessed as reduction in autophosphorylation by ELISA method; how it was run: as §2
# [4] = target: Mast/stem cell growth factor receptor Kit (Homo sapiens, UniProt P10721); experiment: Inhibition of c-KIT (unknown origin) by ELISA method; how it was run: as §2
# [5] = target: Epidermal growth factor receptor (Homo sapiens, UniProt P00533); experiment: Inhibition of HER1 (unknown origin) assessed as reduction in autophosphorylation by ELISA method
# [6] = target: Vascular endothelial growth factor receptor 2 (Homo sapiens, UniProt P35968); experiment: Inhibition of KDR (unknown origin) by ELISA method; how it was run: as §2
# [7] = Tmax in Beagle dog at 240 mg/kg, po administered as single dose measured after 0.25 to 24 hrs post dose by LC/MS/MS method; type: ADME, organism-based, Canis lupus familiaris; parameters: dose 240 mg/kg, route oral; details: in vivo
# How it was run: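 Beagle dogs (n = 6), single oral gavage dose of 240 mg/kg. Plasma levels measured by validated LC/MS/MS. Tmax read directly from the concentration-time data.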
# cells [8] = details: Homo sapiens, SK-OV-3, 72 h
# cells [9] = details: Homo sapiens, Calu-3, 72 h
# [10] = Cmax in Beagle dog at 240 mg/kg, po administered as single dose measured after 0.25 to 24 hrs post dose by LC/MS/MS method; type: ADME, organism-based, Canis lupus familiaris; parameters: dose 240 mg/kg, route oral; details: in vivo
# How it was run: (§3)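 Single oral gavage of 240 mg/kg to beagle dogs (n = 6). Blood sampled at 0.25–24 h, kept on ice, centrifuged within 1 h (1000 × g, 4 °C, 15 min), plasma stored at −20 °C. Drug quantified by validated LC/MS/MS. AUC0–24 from non-compartmental analysis; Cmax and MRT taken directly from concentration–time data.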
# MDA-MB-231 = experiment: cells; details: Homo sapiens, MDA-MB-231, 72 h
# MDA-MB-453 = experiment: cells; details: Homo sapiens, MDA-MB-453, 72 h
# [11] = AUC (0 to 24 hrs) in Beagle dog at 240 mg/kg, po administered as single dose measured after 0.25 to 24 hrs post dose by LC/MS/MS method; type: ADME, organism-based, Canis lupus familiaris; parameters: time < 24 hr, dose 240 mg/kg, route oral; details: plasma; how it was run: as §3
# NCI-H460 = experiment: cells; details: Homo sapiens, NCI-H460, 72 h
# [12] = Mean residence time in Beagle dog at 240 mg/kg, po administered as single dose measured after 0.25 to 24 hrs post dose by LC/MS/MS method; type: ADME, organism-based, Canis lupus familiaris; parameters: dose 240 mg/kg, route oral; details: in vivo; how it was run: as §3
# MRC5 = experiment: cells; details: Homo sapiens, MRC5, 72 h
# [13] = Antitumor activity against human Calu3 cells xenografted in BALB/cA mouse assessed as tumor growth inhibition at 200 mg/kg, po; type: functional; details: Calu-3, read-out: TGI
# How it was run: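 Female BALB/cA nude mice, 6–7 weeks old, implanted s.c. on midright side with 2×10^6 Calu-3 cells in 0.2 ml PBS. Grouped at 60–150 mm³ tumour volume (6 per treated group, 12 vehicle). Oral dosing in 0.5% CMC with 0.1% Tween-80. Caliper volume = L×W²×0.5; inhibition = (1 − T/C)×100% on relative tumour volume; weight tracked for 21 d.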
# Mus musculus = experiment: Toxicity in human Calu3 cells xenografted BALB/cA mouse assessed as body weight loss at 200 mg/kg, po measured every other day for 21 days; type: organism-based, Calu-3; parameters: dose 200 mg/kg, route oral; details: in vivo, 504 h
# How it was run: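 Female BALB/cA nude mice, 6–7 weeks old, implanted s.c. on the mid-right flank with 2×10^6 Calu-3 cells in 0.2 ml PBS. At 60–150 mm³ tumour volume, mice randomised into six per treatment group (twelve vehicle controls). Oral dosing in 0.5% CMC aqueous solution with 0.1% Tween-80. Body weight recorded every other day for 21 d.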
# Mast/stem cell growth factor receptor Kit, sequence (P10721 whole entry): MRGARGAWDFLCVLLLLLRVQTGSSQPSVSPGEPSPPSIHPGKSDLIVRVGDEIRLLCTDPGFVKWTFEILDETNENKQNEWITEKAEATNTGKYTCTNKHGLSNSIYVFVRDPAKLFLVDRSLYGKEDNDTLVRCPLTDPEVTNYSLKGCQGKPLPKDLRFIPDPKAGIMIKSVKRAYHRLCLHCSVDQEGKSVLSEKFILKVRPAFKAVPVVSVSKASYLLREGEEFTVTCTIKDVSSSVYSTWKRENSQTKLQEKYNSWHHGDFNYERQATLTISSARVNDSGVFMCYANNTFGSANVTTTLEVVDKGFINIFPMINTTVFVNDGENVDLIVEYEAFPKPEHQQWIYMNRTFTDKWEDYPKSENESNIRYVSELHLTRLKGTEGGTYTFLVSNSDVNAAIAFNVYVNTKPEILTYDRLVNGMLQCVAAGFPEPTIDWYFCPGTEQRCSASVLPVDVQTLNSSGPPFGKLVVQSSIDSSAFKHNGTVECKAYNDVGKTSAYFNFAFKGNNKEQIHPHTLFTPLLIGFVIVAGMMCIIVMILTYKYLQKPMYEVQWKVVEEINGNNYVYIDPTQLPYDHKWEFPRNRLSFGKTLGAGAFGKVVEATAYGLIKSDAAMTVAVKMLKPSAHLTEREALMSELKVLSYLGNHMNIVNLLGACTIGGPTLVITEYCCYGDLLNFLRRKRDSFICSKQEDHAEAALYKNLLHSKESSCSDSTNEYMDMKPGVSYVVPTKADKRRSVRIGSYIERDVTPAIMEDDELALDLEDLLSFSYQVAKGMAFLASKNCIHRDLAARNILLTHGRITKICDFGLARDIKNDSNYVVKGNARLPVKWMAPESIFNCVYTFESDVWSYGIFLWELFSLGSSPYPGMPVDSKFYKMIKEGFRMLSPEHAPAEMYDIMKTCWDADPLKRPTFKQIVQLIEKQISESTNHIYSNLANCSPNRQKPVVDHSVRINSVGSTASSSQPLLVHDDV
# Platelet-derived growth factor receptor beta, sequence (P09619 whole entry): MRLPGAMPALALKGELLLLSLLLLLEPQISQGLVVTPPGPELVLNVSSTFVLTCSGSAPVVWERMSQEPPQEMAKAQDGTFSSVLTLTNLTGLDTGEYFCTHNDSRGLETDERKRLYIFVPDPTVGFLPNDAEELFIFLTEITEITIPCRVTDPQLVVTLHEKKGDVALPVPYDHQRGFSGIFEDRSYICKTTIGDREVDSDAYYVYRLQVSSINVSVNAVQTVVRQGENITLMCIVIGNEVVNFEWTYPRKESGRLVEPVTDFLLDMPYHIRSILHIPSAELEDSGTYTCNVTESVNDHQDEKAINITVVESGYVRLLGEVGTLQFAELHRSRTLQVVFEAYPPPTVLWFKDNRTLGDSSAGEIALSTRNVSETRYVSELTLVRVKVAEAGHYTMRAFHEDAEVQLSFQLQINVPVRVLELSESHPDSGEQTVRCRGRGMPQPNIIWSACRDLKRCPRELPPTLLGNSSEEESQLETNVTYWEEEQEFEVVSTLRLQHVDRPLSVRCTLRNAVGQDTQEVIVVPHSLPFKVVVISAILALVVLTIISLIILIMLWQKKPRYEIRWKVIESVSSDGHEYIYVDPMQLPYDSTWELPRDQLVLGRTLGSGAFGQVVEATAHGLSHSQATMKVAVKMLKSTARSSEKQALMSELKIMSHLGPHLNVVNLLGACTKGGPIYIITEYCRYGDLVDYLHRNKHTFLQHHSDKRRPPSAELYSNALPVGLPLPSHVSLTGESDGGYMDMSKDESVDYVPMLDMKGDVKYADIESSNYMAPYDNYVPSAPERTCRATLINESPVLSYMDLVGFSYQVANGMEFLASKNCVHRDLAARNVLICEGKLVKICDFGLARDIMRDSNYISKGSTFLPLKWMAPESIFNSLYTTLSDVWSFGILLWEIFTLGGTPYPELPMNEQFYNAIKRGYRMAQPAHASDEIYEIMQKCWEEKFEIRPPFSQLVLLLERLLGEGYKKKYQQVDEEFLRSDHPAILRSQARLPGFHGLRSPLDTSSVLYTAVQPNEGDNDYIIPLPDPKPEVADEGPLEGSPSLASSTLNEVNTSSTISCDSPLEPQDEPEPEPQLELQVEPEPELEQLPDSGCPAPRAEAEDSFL
# Receptor tyrosine-protein kinase erbB-2, sequence (P04626 whole entry): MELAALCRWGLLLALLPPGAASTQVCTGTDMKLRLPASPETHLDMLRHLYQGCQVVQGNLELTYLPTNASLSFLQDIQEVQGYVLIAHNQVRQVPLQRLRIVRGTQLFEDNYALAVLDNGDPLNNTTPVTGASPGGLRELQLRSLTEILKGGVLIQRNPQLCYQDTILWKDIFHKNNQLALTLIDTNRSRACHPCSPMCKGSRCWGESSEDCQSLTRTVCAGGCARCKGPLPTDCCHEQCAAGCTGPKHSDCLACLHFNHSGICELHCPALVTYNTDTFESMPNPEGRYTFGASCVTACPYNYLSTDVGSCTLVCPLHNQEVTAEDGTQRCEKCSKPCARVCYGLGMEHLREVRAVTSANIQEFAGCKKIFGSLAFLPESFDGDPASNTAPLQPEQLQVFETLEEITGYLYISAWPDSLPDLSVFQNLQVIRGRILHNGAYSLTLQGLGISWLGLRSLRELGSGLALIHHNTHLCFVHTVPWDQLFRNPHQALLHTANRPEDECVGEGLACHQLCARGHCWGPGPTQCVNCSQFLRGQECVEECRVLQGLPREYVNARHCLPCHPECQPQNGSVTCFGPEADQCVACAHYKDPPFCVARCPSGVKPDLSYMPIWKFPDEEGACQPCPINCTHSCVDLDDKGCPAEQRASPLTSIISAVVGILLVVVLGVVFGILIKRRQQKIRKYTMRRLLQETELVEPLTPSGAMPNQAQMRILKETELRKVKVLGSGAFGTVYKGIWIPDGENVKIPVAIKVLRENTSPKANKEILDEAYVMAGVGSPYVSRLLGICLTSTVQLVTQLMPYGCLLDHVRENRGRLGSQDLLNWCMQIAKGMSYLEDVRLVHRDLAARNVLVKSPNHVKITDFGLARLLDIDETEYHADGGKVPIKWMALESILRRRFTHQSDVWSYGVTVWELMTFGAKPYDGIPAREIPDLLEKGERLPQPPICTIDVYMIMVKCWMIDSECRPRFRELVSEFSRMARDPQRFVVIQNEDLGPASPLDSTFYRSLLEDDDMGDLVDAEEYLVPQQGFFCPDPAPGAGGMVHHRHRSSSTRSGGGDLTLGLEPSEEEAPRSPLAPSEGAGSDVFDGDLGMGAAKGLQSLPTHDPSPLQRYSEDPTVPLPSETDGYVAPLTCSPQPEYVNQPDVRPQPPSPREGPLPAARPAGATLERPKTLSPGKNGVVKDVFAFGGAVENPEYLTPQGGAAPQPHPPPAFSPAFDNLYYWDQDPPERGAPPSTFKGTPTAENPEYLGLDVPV
# Epidermal growth factor receptor, sequence (P00533 whole entry): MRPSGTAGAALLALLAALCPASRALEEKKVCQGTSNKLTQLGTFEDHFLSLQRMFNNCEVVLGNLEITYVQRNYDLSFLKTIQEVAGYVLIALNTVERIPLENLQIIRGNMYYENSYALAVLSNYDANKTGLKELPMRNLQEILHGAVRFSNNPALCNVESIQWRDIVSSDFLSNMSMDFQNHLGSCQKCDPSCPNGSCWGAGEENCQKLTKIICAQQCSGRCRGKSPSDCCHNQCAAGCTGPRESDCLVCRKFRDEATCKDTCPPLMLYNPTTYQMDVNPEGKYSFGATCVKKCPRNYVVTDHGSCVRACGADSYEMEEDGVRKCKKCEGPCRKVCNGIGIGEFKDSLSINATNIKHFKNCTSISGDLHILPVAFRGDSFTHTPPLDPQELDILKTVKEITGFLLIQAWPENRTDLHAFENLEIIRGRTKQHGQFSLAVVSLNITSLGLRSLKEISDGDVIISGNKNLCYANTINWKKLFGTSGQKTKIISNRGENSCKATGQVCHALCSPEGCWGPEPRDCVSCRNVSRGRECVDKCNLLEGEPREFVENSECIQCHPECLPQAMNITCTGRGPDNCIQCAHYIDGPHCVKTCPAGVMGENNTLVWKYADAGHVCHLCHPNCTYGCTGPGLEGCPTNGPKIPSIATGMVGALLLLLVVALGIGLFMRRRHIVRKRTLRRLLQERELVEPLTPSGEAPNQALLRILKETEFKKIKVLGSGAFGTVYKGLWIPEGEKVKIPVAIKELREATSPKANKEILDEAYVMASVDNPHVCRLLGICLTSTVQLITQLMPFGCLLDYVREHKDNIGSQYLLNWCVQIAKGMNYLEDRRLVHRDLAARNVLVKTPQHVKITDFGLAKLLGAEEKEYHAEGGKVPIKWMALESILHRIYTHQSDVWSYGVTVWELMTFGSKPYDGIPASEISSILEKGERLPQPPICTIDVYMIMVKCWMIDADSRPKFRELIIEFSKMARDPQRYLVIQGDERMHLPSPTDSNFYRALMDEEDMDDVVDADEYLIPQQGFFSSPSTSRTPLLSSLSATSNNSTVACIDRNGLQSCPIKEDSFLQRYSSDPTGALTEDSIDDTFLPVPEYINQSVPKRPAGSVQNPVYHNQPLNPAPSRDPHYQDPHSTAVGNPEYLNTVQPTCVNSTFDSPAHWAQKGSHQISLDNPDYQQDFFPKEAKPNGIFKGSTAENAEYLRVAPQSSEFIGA
SMILES,IC50 [1] [nM],IC50 [3] [nM],IC50 [4] [nM],IC50 [5] [nM],IC50 [6] [nM],IC50 (A-431) [nM],IC50 (MCF7) [nM],IC50 (BT-474) [nM],IC50 [2] [nM],further results
CC(C)NC(CS(C)(=O)=O)c1ccc(-c2ccc3ncnc(Nc4ccc(OCc5cccc(F)c5)c(Cl)c4)c3c2)o1 (racemic),> 200000,48.3,> 200000,,> 200000,623,6110,94.4,101,
CN(C)[C@@H](CS(C)(=O)=O)c1ccc(-c2ccc3ncnc(Nc4ccc(OCc5cccc(F)c5)c(Cl)c4)c3c2)o1,> 200000,26.1,> 200000,30.4,> 200000,768,6670,83.2,27.8,
CN(C)C(CS(C)(=O)=O)c1ccc(-c2ccc3ncnc(Nc4ccc(OCc5cccc(F)c5)c(Cl)c4)c3c2)o1 (racemic),> 200000,3.6,> 200000,6.8,> 200000,604,6120,48.6,36.2,inhibition in vivo at 200 mg/kg [13]: 58%; Activity (Mus musculus): Non-toxic
CNC(CS(C)(=O)=O)c1ccc(-c2ccc3ncnc(Nc4ccc(OCc5cccc(F)c5)c(Cl)c4)c3c2)o1 (racemic),> 200000,1,> 200000,34.8,> 200000,648,6520,76.8,30.1,
CCOC(=O)N[C@H](CS(C)(=O)=O)c1ccc(-c2ccc3ncnc(Nc4ccc(OCc5cccc(F)c5)c(Cl)c4)c3c2)o1,> 200000,152,> 200000,89.6,> 200000,884,8930,120,106,
CS(=O)(=O)CCNC(CS(C)(=O)=O)c1ccc(-c2ccc3ncnc(Nc4ccc(OCc5cccc(F)c5)c(Cl)c4)c3c2)o1 (racemic),> 200000,52.2,> 200000,28.7,> 200000,684,7010,104,123,
CCCCCCOC(=O)N[C@H](CS(C)(=O)=O)c1ccc(-c2ccc3ncnc(Nc4ccc(OCc5cccc(F)c5)c(Cl)c4)c3c2)o1,> 200000,158,> 200000,110,> 200000,1200,> 10000,1920,1050,

# Second part, led by results:
IC50 [1] [nM],IC50 [3] [nM],IC50 [4] [nM],IC50 [5] [nM],IC50 [6] [nM],SMILES,IC50 (A-431) [nM],IC50 (MCF7) [nM],IC50 (BT-474) [nM],IC50 [2] [nM],further results
> 200000,10.6,> 200000,13.5,> 200000,CS(=O)(=O)C[C@H](N)c1ccc(-c2ccc3ncnc(Nc4ccc(OCc5cccc(F)c5)c(Cl)c4)c3c2)o1,632,9340,116,84.1,
> 200000,15.5,> 200000,14.7,> 200000,CCNC(CS(C)(=O)=O)c1ccc(-c2ccc3ncnc(Nc4ccc(OCc5cccc(F)c5)c(Cl)c4)c3c2)o1 (racemic),884,8730,109,33.9,
> 200000,164,> 200000,92.8,> 200000,CCCCOC(=O)N[C@H](CS(C)(=O)=O)c1ccc(-c2ccc3ncnc(Nc4ccc(OCc5cccc(F)c5)c(Cl)c4)c3c2)o1,1090,9210,1000,702,
> 200000,2.9,> 200000,10.8,> 200000,CS(=O)(=O)C[C@@H](N)c1ccc(-c2ccc3ncnc(Nc4ccc(OCc5cccc(F)c5)c(Cl)c4)c3c2)o1,663,6830,69.2,21,Tmax [7]: 5 h; IC50 (cells [8]): 410 nM; IC50 (cells [9]): 220 nM; Cmax [10]: 2100 ng/mL; IC50 (MDA-MB-231): > 100000 nM; IC50 (MDA-MB-453): 240 nM; AUC(0-t) at 24 h [11]: 20300 ng·h/mL; IC50 (NCI-H460): > 100000 nM; MRT [12]: 6.8 h; IC50 (MRC5): > 100000 nM
> 200000,3.4,> 200000,17.6,> 200000,CS(=O)(=O)CC(N)c1ccc(-c2ccc3ncnc(Nc4ccc(OCc5cccc(F)c5)c(Cl)c4)c3c2)o1 (racemic),683,6620,75.4,26.6,
> 200000,58.6,> 200000,77.2,> 200000,CS(=O)(=O)CC(NC1CCCCC1)c1ccc(-c2ccc3ncnc(Nc4ccc(OCc5cccc(F)c5)c(Cl)c4)c3c2)o1 (racemic),773,9130,174,162,
